Sampled rows, rich in hits. Any-hit rate of the full collection: about 1%.
B2AR ag: agonists of human beta-2 adrenergic receptor inducing internalization; P07550; Am2.2-beta2AR cells, FAP receptor internalization, flow cytometry; response, % (concentration not given with the values); 0.43% of 340,000 active;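 active = response above a set limit, near 3 SD of response in nonfluorescent compounds, cut at about 42% in these data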
Target sequence (P07550 whole entry, looked up): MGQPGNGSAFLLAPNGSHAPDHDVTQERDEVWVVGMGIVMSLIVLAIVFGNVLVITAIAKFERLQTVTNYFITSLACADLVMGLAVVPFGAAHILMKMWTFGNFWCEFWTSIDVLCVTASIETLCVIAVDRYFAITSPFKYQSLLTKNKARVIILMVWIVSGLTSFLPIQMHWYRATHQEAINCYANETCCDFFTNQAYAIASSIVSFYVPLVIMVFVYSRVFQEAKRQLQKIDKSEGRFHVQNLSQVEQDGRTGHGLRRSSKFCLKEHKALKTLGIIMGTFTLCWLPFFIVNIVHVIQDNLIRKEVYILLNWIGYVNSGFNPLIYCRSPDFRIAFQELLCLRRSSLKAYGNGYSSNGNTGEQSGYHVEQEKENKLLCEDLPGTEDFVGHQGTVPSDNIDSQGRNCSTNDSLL
UPR XBP1 act: adaptive UPR (XBP1) activation; activation, % at 20 µM; 0.33% of 330,000 active; CHO-XBP1 luciferase reporter, IRE1-XBP1 UPR activation, luminescence; percent of tunicamycin response, DMSO as zero;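 active = versus positive control, 20 µM dose yields 30% or more activation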;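 note: 100% = tunicamycin at 10 µg/mL and 0% = DMSO only wells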
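Material: CHO cell line with stable XBP1 luciferase reporter; schedule: 16-18 h cell attachment at 37 °C, then 6 h compound exposure; signal: glow luminescence from Steady-Glo reagent; medium: serum-containing F12 medium, 10% FBS; benchmarks: tunicamycin 10 µg/mL and vehicle-only wells; read-out: percent activation relative to tunicamycin reference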
UPR CHOP act: apoptotic UPR (CHOP) activation. CHO-CHOP luciferase reporter, luminescence; percent of tunicamycin response over DMSO baseline. 0.34% of 330,000 active. activation, % at 10 µM;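 active = at 10 µM dose, activation of 40% or more, normalized to positive control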;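 note: 100% = tunicamycin at 10 µg/mL and 0% = DMSO alone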
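measured by = luciferase luminescence | assay system = CHO-CHOP cells, stable luciferase reporter of PERK-eIF2a-CHOP signalling | amount = 500 reporter cells seeded per well | timing = 6 h compound exposure at 37 °C after overnight seeding | controls = positive tunicamycin 10 µg/mL, negative DMSO alone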
T cell HTS: modulates CD8 T cell binding to vesicles; response (vesicle binding), % at 7 µM; 2C CD8+ T cell-vesicle binding, flow cytometry; active compounds read low; 0.068% of 330,000 active;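 active = response, share of CD8 T cells binding vesicles, and their 90th percentile fluorescence all below set limits, cut at about 80% in these data, passing the limit was not always enough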;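 note: values below 100% mean blocked vesicle binding to the CD8+ T cells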
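Material: murine 2C transgenic CD8+ T lymphocytes / Also added: QL9-peptide-loaded Drosophila micro-vesicles bearing Ld, ICAM-1 and B7-1 / Schedule: binding step 1.5 h, 37 °C, antibody labelling 20 min, ice / Signal: flow cytometry, PE anti-B7-1 (FL2) versus Alexa647 anti-CD8 (FL8), PFA-fixed / Evaluation: percent CD8+ FL2 mean versus row control / Benchmarks: naked versus QL9-loaded vesicles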
Beta2AR ag CP1: activates human beta-2 adrenergic receptor | shares compounds with B2AR ag | Am2.2-beta2AR cells, FAP surface receptor, flow cytometry; active compounds read low | percent response (surface receptor), % at 10 µM | 25% of 1,100 active | AID 540358;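 active = surface receptor percent response at or below 58%, roughly 3 SD from nonfluorescent compounds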
B2AR FAP counter: fluorescence artifact in beta-2AR agonist FAP counterscreen. shares compounds with B2AR ag. 1,100 tested, under 10 active. calls only at 10 µM. Am2.2 cells, FAP fluorogen flow cytometry; active compounds read low;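 active = percent response below a set limit in fluorescence channel 1 and below 50% in channel 8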
Active calls of the source: *; ! = not confirmed by another sample.

What do the screens show for `COc1ccc(NC(=O)COC(=O)CCSc2ccccc2)cc1OC`?
B2AR ag: -4; UPR XBP1 act: 0; UPR CHOP act: 0; T cell HTS: 433

What do the screens show for `COc1ccc(S(=O)(=O)N(C)CC(=O)N2CCN(c3ccccc3)CC2)cc1`?
B2AR ag: -15; UPR XBP1 act: -1; UPR CHOP act: 1; T cell HTS: 572; Beta2AR ag CP1: 124; B2AR FAP counter: inactive

Results for COc1ccccc1N1CCN(C(=O)CN(C)S(=O)(=O)c2ccc(C)cc2)CC1 ?
Beta2AR ag CP1: 47*; B2AR FAP counter: inactive

What do the screens show for `Cc1nc2ccccc2nc1CN1CCC(CO)(CC2CCCCO2)CC1` (stereo unspecified)?
B2AR ag: -9; UPR XBP1 act: 0; UPR CHOP act: -2; T cell HTS: 205

What do the screens show for `COc1ccc2nc(C)cc(SCC(=O)N/N=C/c3ccc(O)c(O)c3)c2c1`?
B2AR ag: 17; UPR XBP1 act: 6; UPR CHOP act: 0; T cell HTS: inactive

Results for Cn1c(O)c(N=NC(=O)Cn2ccc(C(F)(F)F)n2)c2ccccc21 ?
B2AR ag: 2; UPR XBP1 act: 0; UPR CHOP act: 0; T cell HTS: inactive

How did CCOC(CN=c1nc(N(C)C)ss1)OCC do in these assays?
B2AR ag: -7

What do the screens show for `CCN(C(=O)c1cc2c(=O)[nH]c3ccc(C)cc3c2s1)c1ccc(F)cc1`?
B2AR ag: -3; UPR XBP1 act: 6; UPR CHOP act: -1; T cell HTS: 324

How did CCOC(=O)Cn1nnnc1CN(Cc1ccccc1)Cc1cc2cc(CC)ccc2[nH]c1=O do in these assays?
B2AR ag: 100*; UPR XBP1 act: -1; UPR CHOP act: 3; T cell HTS: 802; Beta2AR ag CP1: 62; B2AR FAP counter: inactive

Results for CCOC(=O)N1CCN(c2nnc(-c3ccc(C)cc3)c3ccccc23)CC1 ?
B2AR ag: 45*; UPR XBP1 act: -4; UPR CHOP act: 3; T cell HTS: 197; Beta2AR ag CP1: 33*; B2AR FAP counter: inactive

How did COc1ccc(S(=O)(=O)N(C)CC(=O)N2CCN(c3ccc(F)cc3)CC2)cc1OC do in these assays?
B2AR ag: 2; UPR XBP1 act: 1; UPR CHOP act: -1; T cell HTS: 255; Beta2AR ag CP1: 5.1*!; B2AR FAP counter: inactive

What do the screens show for `CC(NC(=O)CCn1c(=S)[nH]c2ccsc2c1=O)c1ccccc1` (stereo unspecified)?
B2AR ag: 8; UPR XBP1 act: 1; UPR CHOP act: -2; T cell HTS: 218

How did Cc1ccc(-c2csc3ncnc(SCC(=O)Nc4nnc(C)s4)c23)cc1 do in these assays?
B2AR ag: -2; UPR XBP1 act: -3; UPR CHOP act: 0; T cell HTS: 402

What do the screens show for `COc1cc(-c2cccs2)cc(=O)c2c(C)oc(C)c12`?
B2AR ag: -12; UPR XBP1 act: -1; UPR CHOP act: -3; T cell HTS: 722; Beta2AR ag CP1: 112; B2AR FAP counter: inactive

How did COc1ccc(C(=O)Nc2cc(-c3nn4c(C)nnc4s3)ccc2C)cc1 do in these assays?
B2AR ag: -8; UPR XBP1 act: -1; UPR CHOP act: 1; T cell HTS: 202

What do the screens show for `CCC(=O)OCC(=O)N=c1sccn1Cc1ccccc1Cl`?
B2AR ag: -3; UPR XBP1 act: -5; UPR CHOP act: 1; T cell HTS: 347

Results for CCOCc1nnc(NC(=O)c2cc(OC)c(OC)c(OC)c2)s1 ?
B2AR ag: 1; UPR XBP1 act: 0; UPR CHOP act: 1; T cell HTS: 558

Results for CN(C)/C=C/C(=O)c1ccc([N+](=O)[O-])c(CS(=O)(=O)c2ccc(Cl)cc2)c1 ?
B2AR ag: -5; UPR XBP1 act: 3; UPR CHOP act: -1; T cell HTS: 118

How did CCOC(=O)C1CCN(S(=O)(=O)c2ccc3c(c2)N(C(C)=O)CC(C)S3)CC1 (stereo unspecified) do in these assays?
B2AR ag: 50*; UPR XBP1 act: -6; UPR CHOP act: 4; T cell HTS: 286; Beta2AR ag CP1: 78; B2AR FAP counter: inactive

What do the screens show for `O=C(NCCCN1CCN(CCCNC(=O)c2ccccc2F)CC1)c1ccccc1F`?
B2AR ag: 0; UPR XBP1 act: 1; UPR CHOP act: -1; T cell HTS: 505; Beta2AR ag CP1: 113; B2AR FAP counter: inactive

Results for CCC(C)NC(=O)c1c(N)n(/N=C/c2cccnc2)c2nc3ccccc3nc12 (stereo unspecified) ?
B2AR ag: 48*; UPR XBP1 act: 17; UPR CHOP act: 7; T cell HTS: 192; Beta2AR ag CP1: 84; B2AR FAP counter: inactive

What do the screens show for `COc1ccccc1C(=O)Nc1ccc2oc(-c3ccc(F)cc3)nc2c1`?
B2AR ag: 5; UPR XBP1 act: 5; UPR CHOP act: 8; T cell HTS: 220; Beta2AR ag CP1: 65; B2AR FAP counter: inactive

Results for O=C(c1ccc(-c2ccc([N+](=O)[O-])cc2)o1)N1CCCCCCC1 ?
B2AR ag: 52*; UPR XBP1 act: 4; UPR CHOP act: 9; T cell HTS: 658; Beta2AR ag CP1: 128; B2AR FAP counter: inactive

How did Nc1cccc(C#Cc2ccc3c(=O)c4ccccc4oc3c2)c1 do in these assays?
B2AR ag: 48*; UPR XBP1 act: 5; UPR CHOP act: 5; T cell HTS: 524; Beta2AR ag CP1: 28*; B2AR FAP counter: inactive

How did O=C(CSc1nnc(-c2ccc3c(c2)OCO3)o1)Nc1ncc(Cl)cc1Cl do in these assays?
B2AR ag: -12; UPR XBP1 act: 1; UPR CHOP act: -3; T cell HTS: 594

How did COc1cc2c(cc1OC)C(SC)=NC(C)(C)C2 do in these assays?
B2AR ag: 22; UPR XBP1 act: 14; UPR CHOP act: -2; T cell HTS: 210

What do the screens show for `COc1ccc(C2/C=C\CN(C(=O)c3ccccc3)CC(=O)N2Cc2ccc(F)cc2)cc1` (stereo unspecified)?
B2AR ag: -8; UPR XBP1 act: 0; UPR CHOP act: -2; T cell HTS: 0; Beta2AR ag CP1: 78; B2AR FAP counter: inactive

What do the screens show for `Cc1cc(OCC(=O)Nc2cc(-c3nn4c(C)nnc4s3)ccc2C)ccc1Cl`?
B2AR ag: 79*; UPR XBP1 act: 0; UPR CHOP act: 5; T cell HTS: 26; Beta2AR ag CP1: 112; B2AR FAP counter: inactive

Results for CS(=O)(=O)N1CCN(c2ccc(NC(=O)C(c3ccccc3)c3ccccc3)cc2)CC1 ?
B2AR ag: 9; UPR XBP1 act: -1; UPR CHOP act: -1; T cell HTS: 415

What do the screens show for `COCCNC(=S)N/N=C(\C)c1ccc(Cl)s1`?
B2AR ag: 5; UPR XBP1 act: 4; UPR CHOP act: 1; T cell HTS: 172; Beta2AR ag CP1: 108; B2AR FAP counter: inactive

Screening results as filed in PubChem BioAssay.
